This is an account of results in ChEMBL document CHEMBL1121975, “Effect of N,N'-diethyl-1,2-bis(2,6-dichloro-4-hydroxyphenyl)ethylenediamines on the 7,12-dimethylbenz[a]anthracene-induced mammary carcinoma of the rat” (1982).

Assay [1] concerns the target Estrogen receptor (Bos taurus) (UniProt Q9XSB5+P49884). The experiment in a line: Displacement of [3H]- estradiol from calf uterine estrogen receptor. It is filed as protein assay. In a few lines: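 Competitive binding with calf uterine cytosol as the estrogen receptor source, [3H]estradiol as tracer, and dextran-charcoal separation. RBA = (molar concentration of E2 / molar concentration of inhibitor needed to reduce bound [3H]E2 by 50%) × 100, with 17β-estradiol = 100.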
A general note: Loss of bound radioactivity is the signal in a displacement assay; it reports binding, not function.

Assay [2] concerns Rattus norvegicus. The experiment in a line: Progression of DMBA-induced mammary carcinoma in rats at 6 mg/kg dose. It is filed as functional. In a few lines: (§1)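 Sprague-Dawley rats bearing DMBA-induced mammary tumours, randomized in groups of 10 between days 35 and 70 after induction. Dosing was sc in olive oil at 2 or 6 mg/kg: a single dose daily Monday–Thursday and a double dose Friday, for 4 weeks. Tumour number was taken at test start. Complete remission = not palpable; partial = ≤50% of initial size; static = 51-150% of initial size.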

The species named for assay [3] is Rattus norvegicus. The experiment in a line: (§2) Partial remission of DMBA-induced mammary carcinoma in rats. The assay is classed as functional. In a few lines: as §1
For assay [4], the system named is Rattus norvegicus. The experiment in a line: Tumour number in DMBA-induced mammary carcinoma in rats at 6 mg/kg dose. The assay is classed as functional. In a few lines: as §1
The species named for assay [5] is Rattus norvegicus. The experiment in a line: (§3) Unchanged total tumor area (51-150%) in DMBA-induced mammary carcinoma in rats. It is filed as functional. In a few lines:
as §1

The test system of assay [6] is Rattus norvegicus. The experiment in a line: Complete remission of DMBA-induced mammary carcinoma in rats at 6 mg/kg dose. The assay is classed as functional. In a few lines: as §1
The test system of assay [7] is Rattus norvegicus. The experiment in a line: Complete remission of DMBA-induced mammary carcinoma in rats at 2 mg/kg dose. It is filed as functional. In a few lines:
as §1

The species entered for assay [8] is Rattus norvegicus. The description is as §3. The assay is classed as functional. In a few lines: as §1
This is another data set of the same source.

Assay [9] relates to Rattus norvegicus. The experiment in a line: Change in body weight in rats after 7 days at 6 mg/kg dose. The assay is classed as functional.
Assay [10] concerns Rattus norvegicus. The experiment in a line: Tumour number in DMBA-induced mammary carcinoma in rats at 2 mg/kg dose. The assay is classed as functional. In a few lines: as §1
Assay [11] is filed under the species Rattus norvegicus. The experiment in a line: (§4) Increased total tumor area (>150%) in DMBA-induced mammary carcinoma in rats. The assay is classed as functional. In a few lines: as §1
Assay [12] relates to Rattus norvegicus. The experiment in a line: Change in body weight in rats after 7 days at 2 mg/kg dose. It is filed as functional.
The species named for assay [13] is Rattus norvegicus. The assay is described as §2. The assay is classed as functional. In a few lines:
as §1
This is another data set of the same source.

Assay [14] is filed under the species Rattus norvegicus. Described as §4. It is filed as functional. In a few lines: as §1
This is another data set of the same source.

Assay [15] concerns Rattus norvegicus. The experiment in a line: Progression of DMBA-induced mammary carcinoma in rats at 2 mg/kg dose. The assay is classed as functional. In a few lines: as §1
For assay [16], the species on record is Rattus norvegicus. Described as §4. It is filed as functional. In a few lines:
as §1
The source holds these as a separate data set.

The structures appear in SMILES notation.

Compound `CNC(c1c(Cl)cc(O)cc1Cl)C(NC)c1c(Cl)cc(O)cc1Cl` (stereo in doubt) returned a relative binding affinity (RBA) in assay [1] of 2.3.

`CCCNC(c1c(Cl)cc(O)cc1Cl)C(NCCC)c1c(Cl)cc(O)cc1Cl` (stereo in doubt): in assay [1], the relative binding affinity (RBA) is 8.2.

For `CCNC(c1c(Cl)cc(O)cc1Cl)C(NCC)c1c(Cl)cc(O)cc1Cl` (racemic) [listing 1 of 2 here], the relative binding affinity (RBA) in assay [1] is 2.1.

On to `CCNC(c1c(Cl)cc(O)cc1Cl)C(NCC)c1c(Cl)cc(O)cc1Cl` (racemic) [listing 2 of 2 here], for which the New tumors in assay [2] came to 15; in [15], 18. In addition, the Partial remission came out at 11% in assay [3] and 26% in assay [13]. Further, the No. of tumors in assay [4] worked out at 28; in [10], 34. Moreover, the Static tumors in [5] amounted to 23%; in assay [8], 21%. The Complete remission in [6] was determined as 35%; in assay [7], 14%. Moreover, the entries for the “Change of body weight” value in assay [9] and in assay [12] were -2% and 0%, respectively. The “Change of tumor area” value in [9] was -24%; in assay [12] it was 282%. Besides, the Progressed tumors turned out to be 54% in [11] and 16% in assay [14].

Consider `CNC(c1c(Cl)cc(O)cc1Cl)C(NC)c1c(Cl)cc(O)cc1Cl` (racemic), for which the relative binding affinity (RBA) in assay [1] was 1.3.

`CCNC(c1c(Cl)cc(O)cc1Cl)C(NCC)c1c(Cl)cc(O)cc1Cl` (stereo in doubt) [listing 1 of 2 here]: in [1], the relative binding affinity (RBA) turned out to be 8.6.

In [1], `CCCNC(c1c(Cl)cc(O)cc1Cl)C(NCCC)c1c(Cl)cc(O)cc1Cl` (racemic) had a relative binding affinity (RBA) of 1.

With `CCNC(c1c(Cl)cc(O)cc1Cl)C(NCC)c1c(Cl)cc(O)cc1Cl` (stereo in doubt) [listing 2 of 2 here], the New tumors in [2] was 6; in [15], 7. Also, the Partial remission in [3] is 14%; in assay [13], 53%. Moreover, the figures for the No. of tumors in assay [4] and in assay [10] were 26 and 35, respectively. Besides, the Progressed tumors in assay [16] was found to be 26%; in [14], 3%. Besides, the Static tumors amounted to 16% in [5] and 10% in assay [8]. Moreover, the Complete remission in assay [6] turned out to be 28%; in assay [7], 50%. Further, the “Change of body weight” value is given as -4% in [9] and -6% in assay [12]. Besides, the “Change of tumor area” value in assay [9] was -74%; in assay [12], 29%.
